Tests used:
Format in all cases: in vivo, mouse
[1] = tested on: athymic nude mice bearing U87MG human glioma xenografts; assay: Biodistribution in athymic nude mice bearing U87MG glioma xenografts; conditions: average ± SD; for Brain uptake / Eyes uptake / Heart uptake / Intestine uptake / Kidney uptake / Liver uptake / Lungs uptake / Muscle uptake / Spleen uptake / Blood uptake / Tumor uptake: tail vein ~0.1 MBq; for Blood uptake: γ-counting; for Tumor uptake: U87MG glioma xenograft
Summary of the method: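 Tumour model: female athymic nu/nu mice, 4–5 weeks old, inoculated s.c. in the shoulder flank with 5 × 10^6 U87MG cells and used 4 weeks later (tumours 0.1–0.5 g; mice 20–25 g). Dosing: ~0.1 MBq radiotracer (~2 ng conjugate) in filtered saline. Groups of 5–8 killed at 5, 30, 60 and 120 min by pentobarbital overdose. Blood and organs washed, blotted, weighed and γ-counted as %ID/g.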

[2] = tested on: athymic nude mice bearing U87MG glioma xenografts; conditions: 60 min p.i.
[3] = tested on: athymic nude mice bearing U87MG human glioma xenografts; assay: SPECT/CT imaging with SPECT quantification of tumor uptake; conditions: U87MG glioma xenograft; ~37 MBq via tail vein; imaging at 60 min p.i.
Summary of the method: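 Imaging dose: ~37 MBq radiotracer (~0.8 µg conjugate) in 0.1 mL saline i.v.; mice imaged under isoflurane. SPECT: multi-pinhole collimator (0.6 mm), 75 projections per 30-min frame, 2 frames. CT: 45 kV, 500 µA, 2° intervals. Tumour ROIs drawn on CT; counts converted to activity via a standard curve from sources of known activity scanned the same way; expressed as %ID/cm3.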

[4] = tested on: athymic nude mice without tumors; assay: Metabolism study; conditions: ~10 MBq via tail vein, n = 3, radio-HPLC
Summary of the method: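 Tumour-free athymic nude mice (n = 3), ~10 MBq radiotracer i.v. Urine (manual void): mixed 1:1 with 50% acetonitrile, spun at 8,000 rpm, supernatant 0.20 µm-filtered. Feces: homogenised, suspended in 20% acetonitrile, vortexed ~5 min, spun, filtered. Filtrates analysed by C18 HPLC at 2.5 mL/min on a 0.05% TFA water/acetonitrile gradient (10% to 30% B over 20 min).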

[5] = co-injection of excess RGD2 (350 µg/mouse or 14 mg/kg), n = 6

With “[^99mTc(HYNIC-Galacto-RGD2)(tricine)(TPPTS)] (bicyclic or more) [^99mTc-Galacto-RGD2]” the Tumor/Blood ratio ([1]; 5 min p.i., n = 5) was 9.43 ± 1.19, the Tumor/Kidney ratio ([1]; 5 min p.i., n = 5) was 0.52 ± 0.14 and the Tumor/Liver ratio ([1]; 5 min p.i., n = 5) was 2.66 ± 0.51. For the same substance, the Tumor/Lung ratio ([1]; 5 min p.i., n = 5) was 1.90 ± 0.21, the Tumor/Muscle ratio ([1]; 5 min p.i., n = 5) was 3.98 ± 0.75 and the Brain uptake ([1]; 5 min p.i., n = 5) was 0.41 ± 0.10 %ID/g. The Eyes uptake ([1]; 5 min p.i., n = 5) was 1.54 ± 0.49 %ID/g, the Heart uptake ([1]; 5 min p.i., n = 5) was 2.36 ± 0.29 %ID/g and the Intestine uptake ([1]; 5 min p.i., n = 5) was 3.78 ± 0.52 %ID/g. The Kidney uptake ([1]; 5 min p.i., n = 5) was 18.75 ± 2.79 %ID/g, the Liver uptake ([1]; 5 min p.i., n = 5) was 4.00 ±1.10 %ID/g and the Lungs uptake ([1]; 5 min p.i., n = 5) was 5.41 ± 0.58 %ID/g. The Muscle uptake ([1]; 5 min p.i., n = 5) was 2.73 ± 0.89 %ID/g, the Spleen uptake ([1]; 5 min p.i., n = 5) was 2.97 ± 0.43 %ID/g and the Blood uptake ([1]; 5 min p.i., n = 5) was 1.10 ± 0.16 %ID/g. It also gave a Tumor/Blood ratio ([1]; 30 min p.i., n = 5) of 9.65 ± 2.03, a Tumor/Kidney ratio ([1]; 30 min p.i., n = 5) of 0.61 ±0.12 and a Tumor/Liver ratio ([1]; 30 min p.i., n = 5) of 3.25 ± 0.85. It also gave a Tumor/Lung ratio ([1]; 30 min p.i., n = 5) of 2.19 ± 0.75, a Tumor/Muscle ratio ([1]; 30 min p.i., n = 5) of 7.97 ± 2.53 and a Brain uptake ([1]; 30 min p.i., n = 5) of 0.22 ± 0.06 %ID/g. The Eyes uptake ([1]; 30 min p.i., n = 5) was 1.20 ± 0.50 %ID/g, the Heart uptake ([1]; 30 min p.i., n = 5) was 1.65 ± 1.10 %ID/g and the Intestine uptake ([1]; 30 min p.i., n = 5) was 4.24 ± 1.54 %ID/g. It also gave a Kidney uptake ([1]; 30 min p.i., n = 5) of 13.13 ± 4.75 %ID/g, a Liver uptake ([1]; 30 min p.i., n = 5) of 2.82 ± 1.25 %ID/g and a Lungs uptake ([1]; 30 min p.i., n = 5) of 4.24 ± 1.71 %ID/g. For the same substance, the Muscle uptake ([1]; 30 min p.i., n = 5) was 1.10 ± 0.25 %ID/g, the Spleen uptake ([1]; 30 min p.i., n = 5) was 2.53 ± 0.85 %ID/g and the Blood uptake ([1]; 30 min p.i., n = 5) was 0.92 ± 0.33 %ID/g. For the same substance, the Tumor/Blood ratio ([1]; 60 min p.i., n = 8) was 15.94 ± 8.85, the Tumor/Kidney ratio ([1]; 60 min p.i., n = 8) was 0.79 ±0.40 and the Tumor/Liver ratio ([1]; 60 min p.i., n = 8) was 3.05 ± 1.69. The Tumor/Lung ratio ([1]; 60 min p.i., n = 8) was 2.73 ± 1.33, the Tumor/Muscle ratio ([1]; 60 min p.i., n = 8) was 9.40 ± 5.11 and the Brain uptake ([1]; 60 min p.i., n = 8) was 0.35 ± 0.28 %ID/g. For the same substance, the Eyes uptake ([1]; 60 min p.i., n = 8) was 0.81 ± 0.39 %ID/g, the Heart uptake ([1]; 60 min p.i., n = 8) was 1.27 ± 0.61 %ID/g and the Intestine uptake ([1]; 60 min p.i., n = 8) was 5.45 ± 1.47 %ID/g. It also gave a Kidney uptake ([1]; 60 min p.i., n = 8) of 11.70 ± 4.06 %ID/g, a Liver uptake ([1]; 60 min p.i., n = 8) of 3.07 ± 2.14 %ID/g and a Lungs uptake ([1]; 60 min p.i., n = 8) of 2.93 ± 0.94 %ID/g. For the same substance, the Muscle uptake ([1]; 60 min p.i., n = 8) was 0.88 ± 0.34 %ID/g, the Spleen uptake ([1]; 60 min p.i., n = 8) was 1.99 ± 0.71 %ID/g and the Blood uptake ([1]; 60 min p.i., n = 8) was 0.56 ± 0.25 %ID/g. For the same substance, the Tumor/Blood ratio ([1]; 120 min p.i., n = 8) was 26.48 ± 8.71, the Tumor/Kidney ratio ([1]; 120 min p.i., n = 8) was 0.89 ±0.48 and the Tumor/Liver ratio ([1]; 120 min p.i., n = 8) was 4.03 ± 2.04. For the same substance, the Tumor/Lung ratio ([1]; 120 min p.i., n = 8) was 4.38 ± 1.34, the Tumor/Muscle ratio ([1]; 120 min p.i., n = 8) was 12.91 ± 4.95 and the Brain uptake ([1]; 120 min p.i., n = 8) was 0.14 ± 0.12 %ID/g. For the same substance, the Eyes uptake ([1]; 120 min p.i., n = 8) was 0.52 ± 0.15 %ID/g, the Heart uptake ([1]; 120 min p.i., n = 8) was 0.56 ± 0.08 %ID/g and the Intestine uptake ([1]; 120 min p.i., n = 8) was 3.37 ± 1.32 %ID/g. For the same substance, the Kidney uptake ([1]; 120 min p.i., n = 8) was 6.04 ± 1.92 %ID/g, the Liver uptake ([1]; 120 min p.i., n = 8) was 1.54 ±0.43 %ID/g and the Lungs uptake ([1]; 120 min p.i., n = 8) was 1.31 ± 0.23 %ID/g. The Muscle uptake ([1]; 120 min p.i., n = 8) was 0.47 ± 0.12 %ID/g, the Spleen uptake ([1]; 120 min p.i., n = 8) was 1.46 ± 0.26 %ID/g and the Blood uptake ([1]; 120 min p.i., n = 8) was 0.22 ± 0.03 %ID/g. It also gave a Tumor uptake ([1]; 5 min p.i., n = 5) of 10.30 ± 1.67 %ID/g, a Tumor uptake ([1]; 30 min p.i., n = 5) of 8.37 ± 2.13 %ID/g and a Tumor uptake ([1]; 60 min p.i., n = 8) of 6.86 ± 1.33 %ID/g. For the same substance, the Tumor uptake ([1]; 120 min p.i., n = 8) was 5.61 ± 1.52 %ID/g, the “Intestine uptake in the presence of RGD2” value [2, 5] was 1.82 ± 0.86 %ID/g and the “Lungs uptake in the presence of RGD2” value [2, 5] was 1.52 ± 0.27 %ID/g. For the same substance, the “Spleen uptake in the presence of RGD2” value [2, 5] was 0.65 ± 0.07 %ID/g, the “Tumor uptake with RGD2” value ([2]; co-injection of excess RGD2 (350 µg/mouse or 14 mg/kg), n = 6, average ± SD) was 1.48 ± 0.42 %ID/g and the “Reduction of liver uptake by co-injected excess RGD2” value ([2]; of its origin value) was 50%. The “Reduction of lung uptake by co-injected excess RGD2” value ([2]; of its origin value) was 50%, the “Tumor uptake on the basis of SPECT quantification” value [3] was ~ 8.5 %ID/cm^3 and the “Remained intact in the feces” value ([4]; feces at 2 h p.i.) was “More than 90%”. For the same substance, the “Metabolites in the urine” value ([4]; urine at 30 min and 120 min p.i.) was “no metabolites detected”.

— article PMC3946497 (Molecular pharmaceutics, 2013)
